Measured values published in ChEMBL document CHEMBL5705901, “Exploiting selective BCL-2 family inhibitors to dissect cell survival dependencies and define improved strategies for cancer therapy” (Sci Transl Med, 2015).

Legend:
EOL1 = assay: Antiproliferative activity against human EOL1 assessed as reduction in cell viability incubated for 48 hrs by CellTiter-Glo cell vaibility assay; format: functional, cell-based; conditions: EOL1, 48 h
Outline: (§1)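 Tumour cell lines (SCLC panel and AML panel) exposed to increasing concentrations for 48 hours, then cell viability measured. Cell-killing EC50 taken from the concentration-response.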

SET-2 = assay: Antiproliferative activity against human SET2 harboring JAK2 V617F mutant assessed as reduction in cell viability incubated for 48 hrs by CellTiter-Glo cell vaibility assay; format: functional, cell-based; conditions: SET-2, 48 h; outline: as §1
HL-60 = assay: Antiproliferative activity against human HL-60 assessed as reduction in cell viability incubated for 48 hrs by CellTiter-Glo cell vaibility assay; format: functional, cell-based; conditions: HL-60, 48 h; outline: as §1
[1] = Inhibition of granulocyte colony formation in human bone marrow cells at 0.1 to 20 uM incubated for 14 to 16 days in presence of docetaxel by light microscopic analysis; format: toxicity, cell-based; conditions: bone marrow cell, dose lower 0.1 µM, time lower 14 day, dose upper 20 µM, time upper 16 day
Outline: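 Human bone marrow granulocyte colony-forming assay in semisolid medium, increasing inhibitor concentrations ± 5 nM docetaxel; colonies counted by light microscopy after 14 days; triplicate means with SD; combinations compared with docetaxel alone by Student's t test.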

HEL = assay: Antiproliferative activity against human HEL harboring JAK2 V617F mutant assessed as reduction in cell viability incubated for 48 hrs by CellTiter-Glo cell vaibility assay; format: functional, cell-based; outline: as §1
[2] = Antiproliferative activity against human UKE-1 harboring JAK2 V617F mutant assessed as reduction in cell viability incubated for 48 hrs by CellTiter-Glo cell vaibility assay; format: functional, cell-based; conditions: UKE1, 48 h; outline: as §1
THP-1 = assay: Antiproliferative activity against human THP-1 assessed as reduction in cell viability incubated for 48 hrs by CellTiter-Glo cell vaibility assay; format: functional, cell-based; conditions: THP-1, 48 h; outline: as §1
[3] = Inhibition of granulocyte colony formation in human bone marrow cells at 0.1 to 20 uM incubated for 14 to 16 days by light microscopic analysis; format: toxicity, cell-based; conditions: bone marrow cell, dose lower 0.1 µM, time lower 14 day, dose upper 20 µM, time upper 16 day
Outline: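 Isolated human bone marrow cells cultured in semisolid medium with increasing inhibitor concentrations; granulocyte (neutrophil) colonies counted by light microscopy after 15–16 days; triplicate means with SD; Student's t test versus solvent control.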

DMS-79 = assay: Antiproliferative activity against human DMS 79 assessed as reduction in cell viability incubated for 48 hrs by CellTiter-Glo cell vaibility assay; format: functional, cell-based; conditions: DMS-79, 48 h; outline: as §1
SIG-M5 = assay: Antiproliferative activity against human SIG-M5 assessed as reduction in cell viability incubated for 48 hrs by CellTiter-Glo cell vaibility assay; format: functional, cell-based; conditions: SIG-M5, 48 h; outline: as §1
[4] = Antiproliferative activity against human OCI-M1 assessed as reduction in cell viability incubated for 48 hrs by CellTiter-Glo cell vaibility assay; format: functional, cell-based; conditions: OCI-M1, 48 h; outline: as §1
NCI-H1048 = assay: Antiproliferative activity against human NCI-H1048 assessed as reduction in cell viability incubated for 48 hrs by CellTiter-Glo cell vaibility assay; format: functional, cell-based; conditions: NCI-H1048, 48 h; outline: as §1
GDM-1 = assay: Antiproliferative activity against human GDM-1 assessed as reduction in cell viability incubated for 48 hrs by CellTiter-Glo cell vaibility assay; format: functional, cell-based; conditions: GDM-1, 48 h; outline: as §1
MOLM-13 = assay: Antiproliferative activity against human MOLM-13 assessed as reduction in cell viability incubated for 48 hrs by CellTiter-Glo cell vaibility assay; format: functional, cell-based; conditions: MOLM-13, 48 h; outline: as §1
OCI-AML-5 = assay: Antiproliferative activity against human OCI-AML5 assessed as reduction in cell viability incubated for 48 hrs by CellTiter-Glo cell vaibility assay; format: functional, cell-based; conditions: OCI-AML-5, 48 h; outline: as §1
NCI-H1417 = assay: Antiproliferative activity against human NCI-H1417 assessed as reduction in cell viability incubated for 48 hrs by CellTiter-Glo cell vaibility assay; format: functional, cell-based; conditions: NCI-H1417, 48 h; outline: as §1
SKM-1 = assay: Antiproliferative activity against human SKM-1 assessed as reduction in cell viability incubated for 48 hrs by CellTiter-Glo cell vaibility assay; format: functional, cell-based; conditions: SKM-1, 48 h; outline: as §1
[5] = Antiproliferative activity against human NCI-H847 assessed as reduction in cell viability incubated for 48 hrs by CellTiter-Glo cell vaibility assay; format: functional, cell-based; conditions: NCI-H847, 48 h; outline: as §1
NCI-H1836 = assay: Antiproliferative activity against human NCI-H1836 assessed as reduction in cell viability incubated for 48 hrs by CellTiter-Glo cell vaibility assay; format: functional, cell-based; conditions: NCI-H1836, 48 h; outline: as §1
NCI-H889 = assay: Antiproliferative activity against human NCI-H889 assessed as reduction in cell viability incubated for 48 hrs by CellTiter-Glo cell vaibility assay; format: functional, cell-based; conditions: NCI-H889, 48 h; outline: as §1
OCI-AML-3 = assay: Antiproliferative activity against human OCI-AML-3 assessed as reduction in cell viability incubated for 48 hrs by CellTiter-Glo cell vaibility assay; format: functional, cell-based; conditions: OCI-AML-3, 48 h; outline: as §1
[6] = Antiproliferative activity against human HNT-34 assessed as reduction in cell viability incubated for 48 hrs by CellTiter-Glo cell vaibility assay; format: functional, cell-based; conditions: HNT-34, 48 h; outline: as §1
NCI-H187 = assay: Antiproliferative activity against human NCI-H187 assessed as reduction in cell viability incubated for 48 hrs by CellTiter-Glo cell vaibility assay; format: functional, cell-based; conditions: NCI-H187, 48 h; outline: as §1
MOLT-4 = assay: Antiproliferative activity against Bcl-xl dependent human MOLT-4 cells assessed as reduction in cell viability by measuring effect concentration by CellTiter-Glo reagent based assay; format: functional
[7] = Antiproliferative activity against human PL-21 assessed as reduction in cell viability incubated for 48 hrs by CellTiter-Glo cell vaibility assay; format: functional, cell-based; conditions: PL-21, 48 h; outline: as §1
NCI-H446 = assay: Antiproliferative activity against human NCI-H446 assessed as reduction in cell viability incubated for 48 hrs by CellTiter-Glo cell vaibility assay; format: functional, cell-based; conditions: NCI-H446, 48 h; outline: as §1
NCI-H211 = assay: Antiproliferative activity against human NCI-H211 assessed as reduction in cell viability incubated for 48 hrs by CellTiter-Glo cell vaibility assay; format: functional, cell-based; conditions: NCI-H211, 48 h; outline: as §1
Kasumi 1 = assay: Antiproliferative activity against human Kasumi 1 assessed as reduction in cell viability incubated for 48 hrs by CellTiter-Glo cell vaibility assay; format: functional, cell-based; conditions: Kasumi 1, 48 h; outline: as §1
[8] = Antiproliferative activity against human OCI-M2 assessed as reduction in cell viability incubated for 48 hrs by CellTiter-Glo cell vaibility assay; format: functional, cell-based; conditions: OCI-M2, 48 h; outline: as §1
NOMO-1 = assay: Antiproliferative activity against human NOMO-1 assessed as reduction in cell viability incubated for 48 hrs by CellTiter-Glo cell vaibility assay; format: functional, cell-based; conditions: NOMO-1, 48 h; outline: as §1
MV4-11 = assay: Antiproliferative activity against human MV4-11 assessed as reduction in cell viability incubated for 48 hrs by CellTiter-Glo cell vaibility assay; format: functional, cell-based; conditions: MV4-11, 48 h; outline: as §1
KG-1 = assay: Antiproliferative activity against human KG-1 assessed as reduction in cell viability incubated for 48 hrs by CellTiter-Glo cell vaibility assay; format: functional, cell-based; conditions: KG-1, 48 h; outline: as §1
OCI-AML2 = assay: Antiproliferative activity against human OCI-AML2 assessed as reduction in cell viability incubated for 48 hrs by CellTiter-Glo cell vaibility assay; format: functional, cell-based; conditions: OCI-AML2, 48 h; outline: as §1
[9] = target: Induced myeloid leukemia cell differentiation protein Mcl-1 (Homo sapiens, UniProt Q07820); assay: Binding affinity to MCL-1 (unknown origin) assessed as dissociation constant incubated for 1 hrs by TR-FRET assay
Sequence of Induced myeloid leukemia cell differentiation protein Mcl-1 (Q07820 whole entry): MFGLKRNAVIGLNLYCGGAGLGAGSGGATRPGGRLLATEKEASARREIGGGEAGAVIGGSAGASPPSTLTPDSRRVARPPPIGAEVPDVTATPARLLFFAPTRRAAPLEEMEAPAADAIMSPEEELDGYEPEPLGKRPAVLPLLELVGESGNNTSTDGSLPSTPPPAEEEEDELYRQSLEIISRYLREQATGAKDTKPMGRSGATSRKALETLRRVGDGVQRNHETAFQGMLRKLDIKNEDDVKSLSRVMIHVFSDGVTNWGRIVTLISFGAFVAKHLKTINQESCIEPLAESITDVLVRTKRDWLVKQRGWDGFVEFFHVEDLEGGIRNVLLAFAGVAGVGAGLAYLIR

[10] = Antiproliferative activity against human ME-1 assessed as reduction in cell viability incubated for 48 hrs by CellTiter-Glo cell vaibility assay; format: functional, cell-based; conditions: ME-1, 48 h; outline: as §1
ML-2 = assay: Antiproliferative activity against human ML-2 assessed as reduction in cell viability incubated for 48 hrs by CellTiter-Glo cell vaibility assay; format: functional, cell-based; conditions: ML-2, 48 h; outline: as §1
[11] = Antiproliferative activity against human MOLM16 assessed as reduction in cell viability incubated for 48 hrs by CellTiter-Glo cell vaibility assay; format: functional, cell-based, MOLM-16; conditions: MOLM16, 48 h; outline: as §1
NCI-H345 = assay: Antiproliferative activity against human NCI-H345 assessed as reduction in cell viability incubated for 48 hrs by CellTiter-Glo cell vaibility assay; format: functional, cell-based; conditions: NCI-H345, 48 h; outline: as §1
NCI-H69 = assay: Antiproliferative activity against human NCI-H69 assessed as reduction in cell viability incubated for 48 hrs by CellTiter-Glo cell vaibility assay; format: functional, cell-based; conditions: NCI-H69, 48 h; outline: as §1

CC1(C)CCC(CN2CCN(c3ccc(C(=O)NS(=O)(=O)c4ccc(NCC5CCOCC5)c([N+](=O)[O-])c4)c(Oc4cnc5[nH]ccc5c4)c3)CC2)=C(c2ccc(Cl)cc2)C1 [VENETOCLAX] showed an EC50 (EOL1) of 0.1 µM, an EC50 (SET-2) of 3.33 µM and an EC50 (HL-60) of 0.1 µM. The Activity [1] was “Toxic”, the EC50 (HEL) was 3.37 µM and the EC50 [2] was 3.06 µM. The EC50 (THP-1) was 0.82 µM, the Activity [3] was “Toxic” and the EC50 (DMS-79) was 4.62 µM. The EC50 (SIG-M5) was 0.1 µM, the EC50 [4] was greater than 5 µM and the EC50 (NCI-H1048) was 2.7 µM. For the same compound, the EC50 (GDM-1) was 0.1 µM, the EC50 (MOLM-13) was 0.1 µM and the EC50 (OCI-AML-5) was 0.11 µM. For the same compound, the EC50 (NCI-H1417) was 4.1 µM, the EC50 (SKM-1) was 2.53 µM and the EC50 [5] was 3.9 µM. The EC50 (NCI-H1836) was 5 µM, the EC50 (NCI-H889) was 0.015 µM and the EC50 (OCI-AML-3) was greater than 5 µM. For the same compound, the EC50 [6] was 1.7 µM, the EC50 (NCI-H187) was 0.85 µM and the EC50 (MOLT-4) was greater than 5 µM. The EC50 [7] was 1.81 µM, the EC50 (NCI-H446) was 2.4 µM and the EC50 (NCI-H211) was 0.33 µM. For the same compound, the EC50 (Kasumi 1) was 1 µM, the EC50 [8] was 4.05 µM and the EC50 (NOMO-1) was greater than 5 µM. For the same compound, the EC50 (MV4-11) was 0.1 µM, the EC50 (KG-1) was 1.2 µM and the EC50 (OCI-AML2) was 0.1 µM. The Ki [9] was greater than 0.444 µM, the EC50 [10] was greater than 5 µM and the EC50 (ML-2) was 0.1 µM. For the same compound, the EC50 [11] was 0.04 µM, the EC50 (NCI-H345) was 1.2 µM and the EC50 (NCI-H69) was 3.86 µM.
